Assay results as given in ChEMBL document CHEMBL3603735 (J Med Chem, 2015).

Legend:
[1] = biological target: T1, Neuronal acetylcholine receptor; alpha3/beta4 (Homo sapiens, UniProt P30926+P32297); assay: Agonist activity at human alpha3beta4 nAChR expressed in rat GH4C1 cells assessed as induction of peak current amplitude at holding potential of -70 mV by whole-cell patch clamp assay relative to acetylcholine; type: cell-based; details: GH4-C1
Procedure, shortened: (§1)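 Human α3β4 or α4β2 nAChR transiently transfected into rat anterior pituitary GH4C1 cells (0.5 μg each subunit cDNA, magnetofection). Whole-cell patch clamp at −70 mV holding potential, with gravity-driven fast perfusion. Agonist concentrations applied sequentially. Peak currents normalized to 1 mM ACh on the same cell. EC50, Imax and nH from Hill equation fit.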

[2] = biological target: T2, Neuronal acetylcholine receptor; alpha4/beta2 (Homo sapiens, UniProt P17787+P43681); assay: Agonist activity at human alpha4beta2 nAChR in (alpha4)3(beta2)2 stoichiometry form relative to control; type: protein-complex assay
T2 sequence (P17787 whole entry): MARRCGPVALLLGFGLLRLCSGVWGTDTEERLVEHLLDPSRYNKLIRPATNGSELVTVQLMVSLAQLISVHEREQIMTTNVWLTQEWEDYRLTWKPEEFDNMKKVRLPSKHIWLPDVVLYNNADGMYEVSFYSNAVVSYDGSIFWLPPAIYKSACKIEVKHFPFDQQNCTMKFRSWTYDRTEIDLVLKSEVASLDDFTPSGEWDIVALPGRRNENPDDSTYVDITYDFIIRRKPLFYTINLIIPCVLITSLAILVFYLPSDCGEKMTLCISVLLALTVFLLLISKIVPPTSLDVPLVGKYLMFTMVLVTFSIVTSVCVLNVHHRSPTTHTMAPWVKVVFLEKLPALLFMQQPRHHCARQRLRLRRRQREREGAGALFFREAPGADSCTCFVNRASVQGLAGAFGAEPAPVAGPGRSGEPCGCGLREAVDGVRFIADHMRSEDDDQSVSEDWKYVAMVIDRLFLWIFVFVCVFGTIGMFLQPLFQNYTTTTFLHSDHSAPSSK
T2 sequence (P43681 whole entry): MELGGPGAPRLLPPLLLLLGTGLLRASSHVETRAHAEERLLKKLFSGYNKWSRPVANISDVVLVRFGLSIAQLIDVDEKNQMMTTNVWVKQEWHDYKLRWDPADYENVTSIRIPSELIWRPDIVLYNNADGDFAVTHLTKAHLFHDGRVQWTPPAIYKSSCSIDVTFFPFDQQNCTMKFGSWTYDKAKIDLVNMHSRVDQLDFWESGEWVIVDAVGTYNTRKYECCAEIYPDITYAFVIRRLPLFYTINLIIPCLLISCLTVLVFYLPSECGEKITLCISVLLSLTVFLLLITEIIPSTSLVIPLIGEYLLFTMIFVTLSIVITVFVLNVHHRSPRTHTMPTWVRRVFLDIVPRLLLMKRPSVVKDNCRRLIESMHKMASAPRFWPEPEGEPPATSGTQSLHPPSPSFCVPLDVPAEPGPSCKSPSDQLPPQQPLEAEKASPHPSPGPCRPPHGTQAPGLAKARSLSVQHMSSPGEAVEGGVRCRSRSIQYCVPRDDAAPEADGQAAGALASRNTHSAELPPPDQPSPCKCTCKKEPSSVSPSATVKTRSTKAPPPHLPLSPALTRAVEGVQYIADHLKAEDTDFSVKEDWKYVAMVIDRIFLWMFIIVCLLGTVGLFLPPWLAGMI

[3] = biological target: T2, Neuronal acetylcholine receptor; alpha4/beta2; assay: Agonist activity at human alpha4beta2 nAChR expressed in rat GH4C1 cells assessed as induction of peak current amplitude at holding potential of -70 mV by whole-cell patch clamp assay relative to acetylcholine; type: cell-based; details: GH4-C1; procedure, shortened: as §1
[4] = biological target: T2, Neuronal acetylcholine receptor; alpha4/beta2; assay: Agonist activity at human alpha4beta2 nAChR expressed in rat GH4C1 cells assessed as induction of peak current amplitude at holding potential of -70 mV by whole-cell patch clamp assay; type: cell-based, GH4-C1; procedure, shortened: as §1
[5] = biological target: Neuronal acetylcholine receptor; alpha4/beta2 (Rattus norvegicus, UniProt P09483+P12390); assay: Displacement of [3H]epibatidine from alpha4beta2 nAChR in rat cortex membranes by liquid scintillation counting method; type: cell membranes
Neuronal acetylcholine receptor; alpha4/beta2 (Rattus norvegicus, UniProt P09483+P12390), sequence (P09483 whole entry): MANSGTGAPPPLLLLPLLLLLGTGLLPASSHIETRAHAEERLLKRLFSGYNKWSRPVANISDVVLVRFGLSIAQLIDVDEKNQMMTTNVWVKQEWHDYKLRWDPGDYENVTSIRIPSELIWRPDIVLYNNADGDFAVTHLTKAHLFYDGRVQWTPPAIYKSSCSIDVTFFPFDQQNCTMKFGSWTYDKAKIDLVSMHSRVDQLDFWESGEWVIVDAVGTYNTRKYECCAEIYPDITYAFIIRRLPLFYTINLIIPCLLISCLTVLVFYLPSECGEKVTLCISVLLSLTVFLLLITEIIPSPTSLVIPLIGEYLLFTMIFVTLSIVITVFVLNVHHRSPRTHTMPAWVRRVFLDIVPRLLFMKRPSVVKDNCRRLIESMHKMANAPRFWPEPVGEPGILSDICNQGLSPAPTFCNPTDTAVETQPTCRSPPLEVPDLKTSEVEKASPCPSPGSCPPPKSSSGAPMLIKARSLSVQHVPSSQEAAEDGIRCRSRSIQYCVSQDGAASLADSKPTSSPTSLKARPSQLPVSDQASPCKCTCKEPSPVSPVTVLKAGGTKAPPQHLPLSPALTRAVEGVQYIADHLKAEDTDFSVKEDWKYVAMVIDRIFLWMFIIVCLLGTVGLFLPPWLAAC
Neuronal acetylcholine receptor; alpha4/beta2 (Rattus norvegicus, UniProt P09483+P12390), sequence (P12390 whole entry): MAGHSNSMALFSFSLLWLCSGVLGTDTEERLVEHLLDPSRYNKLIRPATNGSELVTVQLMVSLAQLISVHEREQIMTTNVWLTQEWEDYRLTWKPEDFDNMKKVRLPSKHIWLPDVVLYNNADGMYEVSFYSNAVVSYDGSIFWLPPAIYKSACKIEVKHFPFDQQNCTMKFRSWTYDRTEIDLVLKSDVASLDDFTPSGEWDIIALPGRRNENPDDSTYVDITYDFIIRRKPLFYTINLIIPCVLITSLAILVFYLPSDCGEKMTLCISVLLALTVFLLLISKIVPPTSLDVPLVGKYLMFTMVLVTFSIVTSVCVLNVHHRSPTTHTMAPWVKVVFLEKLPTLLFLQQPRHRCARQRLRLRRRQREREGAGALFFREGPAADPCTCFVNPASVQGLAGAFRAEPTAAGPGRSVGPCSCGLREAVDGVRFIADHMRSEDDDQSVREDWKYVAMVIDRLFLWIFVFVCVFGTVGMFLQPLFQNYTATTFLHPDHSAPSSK
Procedure, shortened: (§2)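 Rat hippocampus (α7) or cortex (α4β2) membranes. Ki obtained by simultaneous nonlinear least-squares fitting of three saturation plus three competition binding experiments per compound per subtype.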

[6] = biological target: T1, Neuronal acetylcholine receptor; alpha3/beta4; assay: Displacement of [3H]epibatidine from human alpha3beta4 nAChR expressed in HEK293 cell membranes by liquid scintillation counting method
Procedure, shortened: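 Competition against [3H]epibatidine on membranes of human α3β4-transfected cells. Ki obtained by simultaneously fitting three independent saturation and three competition experiments per compound with nonlinear least squares.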

[7] = biological target: Neuronal acetylcholine receptor subunit alpha-7 (Rattus norvegicus, UniProt Q05941); assay: Displacement of [125I]]-alpha-bungarotoxin from alpha7 nAChR in rat hippocampus membranes by liquid scintillation counting method; type: cell membranes, Membrane; procedure, shortened: as §2
Neuronal acetylcholine receptor subunit alpha-7, sequence (Q05941 whole entry): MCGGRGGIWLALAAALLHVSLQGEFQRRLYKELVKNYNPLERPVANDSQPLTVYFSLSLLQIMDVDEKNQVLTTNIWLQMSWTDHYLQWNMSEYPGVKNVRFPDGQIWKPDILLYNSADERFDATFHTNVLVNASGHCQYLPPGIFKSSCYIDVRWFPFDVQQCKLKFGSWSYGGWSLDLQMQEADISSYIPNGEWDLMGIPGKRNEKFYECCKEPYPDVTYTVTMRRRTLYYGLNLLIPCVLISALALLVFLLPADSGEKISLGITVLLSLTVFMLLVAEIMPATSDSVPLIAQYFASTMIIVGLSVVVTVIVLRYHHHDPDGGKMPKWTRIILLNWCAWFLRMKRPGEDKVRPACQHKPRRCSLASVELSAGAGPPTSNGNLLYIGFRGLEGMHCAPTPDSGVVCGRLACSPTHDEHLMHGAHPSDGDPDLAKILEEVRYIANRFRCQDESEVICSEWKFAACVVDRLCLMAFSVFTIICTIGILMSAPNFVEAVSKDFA

[8] = biological target: T1, Neuronal acetylcholine receptor; alpha3/beta4; assay: Agonist activity at human alpha3beta4 nAChR expressed in rat GH4C1 cells assessed as induction of peak current amplitude at holding potential of -70 mV by whole-cell patch clamp assay; type: cell-based, GH4-C1
Procedure, shortened: (§3)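 Human α3β4 or α4β2 subunit cDNAs (0.5 μg each) transiently transfected into rat GH4C1 cells by magnetofection. Whole-cell voltage clamp at −70 mV, 85−90% series-resistance compensation, fast gravity-perfusion exchanger. Agonist concentrations applied sequentially; peak currents normalized to 1 mM ACh on the same cell. EC50 and nH from Hill-equation fit where possible.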

[9] = biological target: T2, Neuronal acetylcholine receptor; alpha4/beta2; assay: Selectivity index, ratio of EC50 for human alpha3beta4 nAChR expressed in rat GH4C1 cells to EC50 for human alpha4beta2 nAChR expressed in rat GH4C1 cells; type: cell-based; details: GH4-C1; procedure, shortened: as §3

T1 sequence (P30926 whole entry, the tested form may be a part): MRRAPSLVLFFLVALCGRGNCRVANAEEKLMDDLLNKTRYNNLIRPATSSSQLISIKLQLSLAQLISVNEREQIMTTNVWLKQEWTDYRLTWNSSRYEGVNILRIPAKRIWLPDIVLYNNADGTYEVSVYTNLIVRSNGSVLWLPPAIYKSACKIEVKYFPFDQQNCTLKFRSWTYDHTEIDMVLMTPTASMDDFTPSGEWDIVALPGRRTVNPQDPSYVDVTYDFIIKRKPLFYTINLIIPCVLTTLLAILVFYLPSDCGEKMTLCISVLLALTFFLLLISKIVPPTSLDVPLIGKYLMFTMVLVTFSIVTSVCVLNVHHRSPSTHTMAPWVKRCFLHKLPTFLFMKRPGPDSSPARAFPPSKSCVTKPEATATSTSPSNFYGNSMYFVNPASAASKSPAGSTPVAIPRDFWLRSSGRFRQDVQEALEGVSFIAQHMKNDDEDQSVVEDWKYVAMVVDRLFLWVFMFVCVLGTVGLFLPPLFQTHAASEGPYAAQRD
T1 sequence (P32297 whole entry, the tested form may be a part): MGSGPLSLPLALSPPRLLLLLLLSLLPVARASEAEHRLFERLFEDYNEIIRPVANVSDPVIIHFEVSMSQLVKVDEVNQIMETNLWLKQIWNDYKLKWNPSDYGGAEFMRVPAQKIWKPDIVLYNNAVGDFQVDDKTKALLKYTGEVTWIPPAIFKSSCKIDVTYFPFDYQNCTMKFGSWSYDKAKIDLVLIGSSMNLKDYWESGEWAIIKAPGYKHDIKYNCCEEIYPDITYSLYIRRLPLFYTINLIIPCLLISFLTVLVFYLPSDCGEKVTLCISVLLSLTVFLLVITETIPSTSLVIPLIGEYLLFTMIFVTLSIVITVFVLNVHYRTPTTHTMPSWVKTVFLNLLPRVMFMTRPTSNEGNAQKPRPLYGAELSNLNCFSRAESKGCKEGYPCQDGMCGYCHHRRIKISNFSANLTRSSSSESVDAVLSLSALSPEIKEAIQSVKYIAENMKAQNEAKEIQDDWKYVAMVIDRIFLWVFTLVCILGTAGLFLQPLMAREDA

| SMILES | Imax [1] [%] | Efficacy [2] [%] | Imax [3] [%] | EC50 [4] [nM] | Ki [5] [nM] | Ki [6] [nM] | Ki [7] [nM] | EC50 [8] [nM] | Ratio EC50 [9] |
| --- | --- | --- | --- | --- | --- | --- | --- | --- | --- |
| OCCCCC#Cc1cncc(OC[C@@H]2CCN2)c1 | 24 | 6 | 39 | 0.27 |  |  |  |  |  |
| COc1ncccc1OC[C@@H]1CCCN1C |  |  |  |  | 7280 | 793 |  |  |  |
| C[C@@H](Oc1ccccc1)[C@@H]1CCCN1C (racemic) |  |  |  |  | 1550 | 1300 | 15200 |  |  |
| CC(Oc1ccccc1)C1CCCN1C (mixture of isomers) |  |  |  |  | 4590 | 1400 | 8900 |  |  |
| C[C@H](Oc1cccc(O)c1)[C@@H]1CCCN1C |  |  |  |  | 192 | 752 | 743 |  |  |
| CN1CCC[C@H]1[C@@H]1COc2ccc(O)cc2O1 | 28 |  | 29 | 300 |  |  |  | 17000 | 57 |
| COc1ccc(O)cc1OC[C@@H]1CCCN1 |  |  |  |  | 1080 | 7700 |  |  |  |
| Oc1cccc(OC[C@@H]2CCN2)c1 |  |  |  |  | 7.1 | 40 | 1200 |  |  |
| COc1ccc(O)cc1OC[C@@H]1CCCN1C | 7 |  | 17 |  | 18.9 | 271 | 1150 |  |  |
| COc1ccccc1OC[C@@H]1CCCN1 |  |  |  |  | 53500 | 3600 |  |  |  |
| CN1CC[C@H]1COc1cccc(O)c1 | 57 |  | 131 |  | 8.5 | 102 | 29 | 9200 |  |
| CN1CCC[C@H]1COc1cncc(O)c1 | 15 |  | 661 | 73000 | 3.7 | 235 | 321 |  |  |
| C[C@@H](Oc1cccc(O)c1)[C@@H]1CCCN1C (racemic) |  |  |  |  | 11.1 | 257 | 57 |  |  |
| COc1ccncc1OC[C@@H]1CCCN1C |  |  |  |  | 255 | 2100 | 9400 |  |  |
| CN1CCC[C@H]1COc1cccc(O)c1 | 85 |  | 162 | 4400 | 1.1 | 74 | 119 | 9000 |  |
| Oc1cccc(OC[C@@H]2CCCN2)c1 |  |  |  |  | 407 | 3800 | 212 |  |  |
| c1ccc(OC[C@@H]2CCN2)cc1 |  |  |  |  | 52 |  |  |  |  |
| COc1ccncc1OC[C@@H]1CCCN1 |  |  |  |  | 613 | 2900 | 21500 |  |  |
| C[C@H](Oc1cccnc1)[C@@H]1CCCN1C |  |  |  |  | 877 | 5600 | 6100 |  |  |
| COc1ccccc1OC[C@@H]1CCCN1C |  |  |  |  | 9400 | 749 |  |  |  |
| CN1CC[C@H]1COc1ccccc1 |  |  |  |  | 101 |  |  |  |  |
| COc1ncccc1OC[C@@H]1CCCN1 |  |  |  |  | 8960 | 5300 |  |  |  |
| C[C@@H](Oc1cccnc1)[C@@H]1CCCN1C (racemic) | 7 |  | 39 | 13 | 27 | 5000 | 388 |  |  |
| Oc1cncc(OC[C@@H]2CCCN2)c1 |  |  |  |  | 2.5 | 100 | 3500 |  |  |
